Measurements of several laboratories.
Target: MAP/microtubule affinity-regulating kinase 4 (MARK4, Homo sapiens, UniProt Q96L34)
Residues used in one study (Q96L34 1-752): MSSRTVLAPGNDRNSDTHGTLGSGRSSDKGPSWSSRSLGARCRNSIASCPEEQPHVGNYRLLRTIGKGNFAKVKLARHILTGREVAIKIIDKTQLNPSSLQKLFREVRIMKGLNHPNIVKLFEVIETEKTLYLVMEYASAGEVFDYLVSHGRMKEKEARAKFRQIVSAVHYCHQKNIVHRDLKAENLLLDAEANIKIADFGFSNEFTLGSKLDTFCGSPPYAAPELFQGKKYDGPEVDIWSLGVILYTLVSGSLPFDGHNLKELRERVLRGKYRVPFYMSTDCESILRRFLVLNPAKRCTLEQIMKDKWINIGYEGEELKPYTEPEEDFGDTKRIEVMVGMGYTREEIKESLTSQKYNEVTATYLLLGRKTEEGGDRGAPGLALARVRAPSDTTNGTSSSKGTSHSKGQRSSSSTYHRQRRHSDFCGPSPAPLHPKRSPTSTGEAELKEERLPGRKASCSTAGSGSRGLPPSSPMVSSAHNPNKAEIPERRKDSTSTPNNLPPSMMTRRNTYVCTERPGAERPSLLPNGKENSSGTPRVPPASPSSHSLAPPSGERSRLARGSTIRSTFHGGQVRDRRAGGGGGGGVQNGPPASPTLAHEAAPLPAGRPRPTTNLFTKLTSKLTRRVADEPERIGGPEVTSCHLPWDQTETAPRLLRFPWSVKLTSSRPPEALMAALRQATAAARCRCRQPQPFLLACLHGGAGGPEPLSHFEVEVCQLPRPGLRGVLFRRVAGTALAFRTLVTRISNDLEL

Structure (SMILES)	test	conditions	measurement	result
CN1CC(Oc2cnc(C#N)cc2-c2ccn3nc(NC(=O)C4CC4)cc3c2)C1	enzyme activity, inhibitor	1 µM	inhibition	8%
COc1cc(Nc2cnc(C#N)c(O[C@H](C)CN(C)C)n2)ncc1-c1cnn(C)c1	enzyme activity, inhibitor, radiometric	10 µM	remaining activity	83%
Cc1nn(CC(F)(F)F)cc1Nc1nccc(NCCc2cnc[nH]2)n1	enzyme activity, inhibitor, radiometric	1 µM	remaining activity	99%
C[C@H]1CCN(c2nccc(-c3cnn4ncccc34)n2)C1	binding	1 µM	remaining binding	100%
COc1ccc2c(c1)O[C@@H](c1ccc(OC)c(OC)c1)C[C@H]2NC(=O)C1(c2ccc3c(c2)OC(F)(F)O3)CC1	cell-free assay, competition with immobilised ligand	1 µM	remaining binding	92%
N#CCCc1ccc2c(c1)-c1[nH]c3ccc([N+](=O)[O-])cc3c1CC(=O)N2	cell-free assay	0.5 µM	remaining signal	62.5%
CC/C(=N\NC(=O)NCc1cccc(O)c1)c1ccc(O)c(C)c1O	enzyme activity, inhibitor	0.1 µM	inhibition	-2.4%
O=C(N[C@H]1CCCCC/C=C\C2C[C@@]2(C(=O)O)NC(=O)[C@@H]2C[C@@H](Oc3ccncc3)CN2C1=O)OC1CCCC1 (stereo partly shown)	binding, competition with immobilised ligand	1 µM	remaining binding	100%
Nc1ncnc2occ(-c3ccc(NC(=O)Nc4cc(C(F)(F)F)ccc4F)cc3)c12	cell-free assay, inhibitor	20 µM	remaining signal	51%
Cc1nn(CC(F)(F)F)cc1Nc1ncc(C2CC2)c(NCCCNC(=O)C2CCC2)n1	enzyme activity, inhibitor, radiometric	1 µM	remaining activity	100%
CO[C@@H](C)c1c(Nc2ccc([C@H](N(C)C(=O)C3CCS(=O)(=O)CC3)C(F)(F)F)cc2)cnc2cc(Cl)nn12	cell-free assay, competition with immobilised ligand	1 µM	remaining binding	76%
Cc1nn(CC(F)(F)F)cc1Nc1ncc(Br)c(NCCc2cnc[nH]2)n1	enzyme activity, inhibitor, radiometric	1 µM	remaining activity	49%
O=C(Nc1cccnn1)N1CCC(=Cc2cccc(Oc3ccc(C(F)(F)F)cn3)c2)CC1	cell-free assay, competition with immobilised ligand	1 µM	remaining binding	76%
CCOc1cc(-c2nncn2C)ccc1Nc1ncc2cc(C)nc(NCC(C)(C)C)c2n1	enzyme activity, inhibitor, FRET	1 µM	inhibition	< 15%
FC(F)(F)Oc1cccc(-c2cnc3ccc(-c4ccncc4)nn23)c1	enzyme activity, inhibitor, radiometric	1 µM	activity vs control	91%
O=C(NCCCNc1nc(Nc2cccc(NC(=O)N3CCCC3)c2)ncc1C1CC1)C1CCC1	enzyme activity, inhibitor, radiometric	1 µM	remaining activity	7%
C[C@@H](c1cccc(C#N)c1)n1cc(Cl)cc(C(N)=O)c1=N	cell-free assay, competition with immobilised ligand	1 µM	remaining binding	100%
NS(=O)(=O)c1ccc(CNc2nc(Nc3cccc(NC(=O)N4CCCC4)c3)ncc2C2CC2)cc1	enzyme activity, inhibitor, radiometric	1 µM	remaining activity	89%
CCCS(=O)(=O)Nc1ccc(F)c(C(=O)c2c[nH]c3ncc(-c4ccc(Cl)cc4)cc23)c1F	enzyme activity, inhibitor	1 µM	inhibition	< 20%
Cc1nn(CC(F)(F)F)cc1Nc1ncc(Br)c(NCCCNC(=O)C2CCC2)n1	enzyme activity, inhibitor, radiometric	1 µM	remaining activity	27%
CCCOc1ccc([C@@H]2[C@@H](C(=O)O)[C@H](c3ccc4c(c3)OCO4)CN2CC(=O)Nc2c(CC)cccc2CC)cc1	cell-free assay, competition with immobilised ligand	1 µM	remaining binding	100%
COc1cc2ncnc(Nc3ccc(Oc4ccccc4)cc3C)c2cc1OC	enzyme activity, inhibitor	1 µM	inhibition	6%
O=C1Nc2ccc(Cl)cc2C1=Cc1cc(Cl)c(O)c(Cl)c1	cell-free assay	0.5 µM	remaining signal	78.4%
CCCCN(CCCC)C(=O)CN1C[C@@H](c2cc(OC)c3c(c2)OCO3)[C@H](C(=O)O)[C@H]1CC(C)(C)CCC	cell-free assay, competition with immobilised ligand	1 µM	remaining binding	93%
NS(=O)(=O)c1ccc(CNc2nc(Nc3cccc(CN4CCOCC4)c3)ncc2C2CC2)cc1	enzyme activity, inhibitor, radiometric	1 µM	remaining activity	98%
